From ChEMBL document CHEMBL4689842, “EUbOPEN Chemogenomics Library wave 1” (2021)

System: HEK-293T
Experiment: Multiplex assay against HEK293T;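 for Population Tubulin-Different-Phenotype (%): share of the cells with healthy nuclei that show this phenotype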
Assay type: toxicity, cell-based
Details: human
In short: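 Phenotypes for tubulin, mitochondrial mass and membrane permeability are expressed as per cents of healthy-nucleus cells. Cells were stained live at seeding with Hoechst33342, BioTracker Green Microtubule Cytoskeleton Dye, MitoTracker Red and Annexin V Alexa Fluor 680, then imaged after compound addition on a CQ1 microscope at 37°C and 5% CO2. Machine-learning gating in CellPathfinder separated Hoechst high-intensity objects from normal cells, divided normal cells by nuclear state (healthy, pyknosed, fragmented) and divided pyknosed cells into mitotic or apoptotic.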

[1] = 12 h, 1 µM, compound concentration 1 uM, replicate 1
[2] = 12 h, 1 µM, compound concentration 1 uM, replicate 2
[3] = 12 h, 10 µM, compound concentration 10 uM, replicate 1
[4] = 12 h, 10 µM, compound concentration 10 uM, replicate 2
[5] = 24 h, 1 µM, compound concentration 1 uM, replicate 1
[6] = 24 h, 1 µM, compound concentration 1 uM, replicate 2
[7] = 24 h, 10 µM, compound concentration 10 uM, replicate 1
[8] = 24 h, 10 µM, compound concentration 10 uM, replicate 2
[9] = 48 h, 1 µM, compound concentration 1 uM, replicate 1
[10] = 48 h, 1 µM, compound concentration 1 uM, replicate 2
[11] = 48 h, 10 µM, compound concentration 10 uM, replicate 1
[12] = 48 h, 10 µM, compound concentration 10 uM, replicate 2

SMILES: CCCc1cc(C)[nH]c(=O)c1CNC(=O)c1cc(-c2ccc(N3CCN(C(C)C)CC3)nc2)cc2c1cnn2C(C)C
- Population Apoptotic (%) [1]: 63%
- Population Fragmented Nuclei (%) [1]: 13%
- Population Healthy Nuclei (%) [1]: 25%
- Population Hoechst High Intensity Objects (%) [1]: 13%
- Population Membrane Permeable-Phenotype (%) [1]: 9%
- Population Mitochondria Different-Phenotype (%) [1]: 97%
- Population Mitotic Cells (%) [1]: 36%
- Population Normal (%) [1]: 86%
- Population Pyknosed Nuclei (%) [1]: 60%
- Population Tubulin-Different-Phenotype (%) [1]: 86%
- Total Cell Count [1]: 193
- Population Apoptotic (%) [2]: 51%
- Population Fragmented Nuclei (%) [2]: 4%
- Population Healthy Nuclei (%) [2]: 27%
- Population Hoechst High Intensity Objects (%) [2]: 3%
- Population Membrane Permeable-Phenotype (%) [2]: 3%
- Population Mitochondria Different-Phenotype (%) [2]: 87%
- Population Mitotic Cells (%) [2]: 48%
- Population Normal (%) [2]: 96%
- Population Pyknosed Nuclei (%) [2]: 67%
- Population Tubulin-Different-Phenotype (%) [2]: 94%
- Total Cell Count [2]: 200
- Population Apoptotic (%) [3]: 94%
- Population Fragmented Nuclei (%) [3]: 9%
- Population Healthy Nuclei (%) [3]: 20%
- Population Hoechst High Intensity Objects (%) [3]: 20%
- Population Membrane Permeable-Phenotype (%) [3]: 2%
- Population Mitochondria Different-Phenotype (%) [3]: 97%
- Population Mitotic Cells (%) [3]: 5%
- Population Normal (%) [3]: 79%
- Population Pyknosed Nuclei (%) [3]: 69%
- Population Tubulin-Different-Phenotype (%) [3]: 89%
- Total Cell Count [3]: 231
- Population Apoptotic (%) [4]: 96%
- Population Fragmented Nuclei (%) [4]: 5%
- Population Healthy Nuclei (%) [4]: 12%
- Population Hoechst High Intensity Objects (%) [4]: 8%
- Population Membrane Permeable-Phenotype (%) [4]: 11%
- Population Mitochondria Different-Phenotype (%) [4]: 94%
- Population Mitotic Cells (%) [4]: 3%
- Population Normal (%) [4]: 91%
- Population Pyknosed Nuclei (%) [4]: 82%
- Population Tubulin-Different-Phenotype (%) [4]: 100%
- Total Cell Count [4]: 151
- Population Apoptotic (%) [5]: 79%
- Population Fragmented Nuclei (%) [5]: 11%
- Population Healthy Nuclei (%) [5]: 26%
- Population Hoechst High Intensity Objects (%) [5]: 17%
- Population Membrane Permeable-Phenotype (%) [5]: 4%
- Population Mitochondria Different-Phenotype (%) [5]: 97%
- Population Mitotic Cells (%) [5]: 20%
- Population Normal (%) [5]: 82%
- Population Pyknosed Nuclei (%) [5]: 62%
- Population Tubulin-Different-Phenotype (%) [5]: 97%
- Total Cell Count [5]: 190
- Population Apoptotic (%) [6]: 57%
- Population Fragmented Nuclei (%) [6]: 2%
- Population Healthy Nuclei (%) [6]: 52%
- Population Hoechst High Intensity Objects (%) [6]: 3%
- Population Membrane Permeable-Phenotype (%) [6]: 6%
- Population Mitochondria Different-Phenotype (%) [6]: 94%
- Population Mitotic Cells (%) [6]: 42%
- Population Normal (%) [6]: 96%
- Population Pyknosed Nuclei (%) [6]: 45%
- Population Tubulin-Different-Phenotype (%) [6]: 94%
- Total Cell Count [6]: 239
- Population Apoptotic (%) [7]: 91%
- Population Fragmented Nuclei (%) [7]: 15%
- Population Healthy Nuclei (%) [7]: 16%
- Population Hoechst High Intensity Objects (%) [7]: 19%
- Population Mitochondria Different-Phenotype (%) [7]: 96%
- Population Mitotic Cells (%) [7]: 8%
- Population Normal (%) [7]: 80%
- Population Pyknosed Nuclei (%) [7]: 68%
- Population Tubulin-Different-Phenotype (%) [7]: 77%
- Total Cell Count [7]: 236
- Population Apoptotic (%) [8]: 98%
- Population Fragmented Nuclei (%) [8]: 4%
- Population Healthy Nuclei (%) [8]: 20%
- Population Hoechst High Intensity Objects (%) [8]: 14%
- Population Membrane Permeable-Phenotype (%) [8]: 3%
- Population Mitochondria Different-Phenotype (%) [8]: 100%
- Population Mitotic Cells (%) [8]: 1%
- Population Normal (%) [8]: 85%
- Population Pyknosed Nuclei (%) [8]: 74%
- Population Tubulin-Different-Phenotype (%) [8]: 81%
- Total Cell Count [8]: 151
- Population Apoptotic (%) [9]: 75%
- Population Fragmented Nuclei (%) [9]: 19%
- Population Healthy Nuclei (%) [9]: 46%
- Population Hoechst High Intensity Objects (%) [9]: 9%
- Population Membrane Permeable-Phenotype (%) [9]: 0%
- Population Mitochondria Different-Phenotype (%) [9]: 96%
- Population Mitotic Cells (%) [9]: 24%
- Population Normal (%) [9]: 90%
- Population Pyknosed Nuclei (%) [9]: 33%
- Population Tubulin-Different-Phenotype (%) [9]: 86%
- Total Cell Count [9]: 241
- Population Apoptotic (%) [10]: 69%
- Population Fragmented Nuclei (%) [10]: 6%
- Population Healthy Nuclei (%) [10]: 68%
- Population Hoechst High Intensity Objects (%) [10]: 2%
- Population Membrane Permeable-Phenotype (%) [10]: 1%
- Population Mitochondria Different-Phenotype (%) [10]: 77%
- Population Mitotic Cells (%) [10]: 30%
- Population Normal (%) [10]: 97%
- Population Pyknosed Nuclei (%) [10]: 25%
- Population Tubulin-Different-Phenotype (%) [10]: 91%
- Total Cell Count [10]: 327
- Population Apoptotic (%) [11]: 95%
- Population Fragmented Nuclei (%) [11]: 20%
- Population Healthy Nuclei (%) [11]: 10%
- Population Hoechst High Intensity Objects (%) [11]: 28%
- Population Membrane Permeable-Phenotype (%) [11]: 5%
- Population Mitochondria Different-Phenotype (%) [11]: 94%
- Population Mitotic Cells (%) [11]: 4%
- Population Normal (%) [11]: 71%
- Population Pyknosed Nuclei (%) [11]: 68%
- Population Tubulin-Different-Phenotype (%) [11]: 61%
- Total Cell Count [11]: 241
- Population Apoptotic (%) [12]: 98%
- Population Fragmented Nuclei (%) [12]: 5%
- Population Healthy Nuclei (%) [12]: 31%
- Population Hoechst High Intensity Objects (%) [12]: 27%
- Population Membrane Permeable-Phenotype (%) [12]: 2%
- Population Mitochondria Different-Phenotype (%) [12]: 100%
- Population Mitotic Cells (%) [12]: 1%
- Population Normal (%) [12]: 72%
- Population Pyknosed Nuclei (%) [12]: 62%
- Population Tubulin-Different-Phenotype (%) [12]: 55%
- Total Cell Count [12]: 148

SMILES: NC(=O)c1ccc2nc(-c3ccc(C4(N)CCC4)cc3)c(-c3ccccc3)n2n1 [BAY-1125976]
- Population Apoptotic (%) [1]: 22%
- Population Healthy Nuclei (%) [1]: 67%
- Population Hoechst High Intensity Objects (%) [1]: 16%
- Population Mitochondria Different-Phenotype (%) [1]: 12%
- Population Mitotic Cells (%) [1]: 77%
- Population Normal (%) [1]: 83%
- Population Pyknosed Nuclei (%) [1]: 17%
- Population Tubulin-Different-Phenotype (%) [1]: 26%
- Total Cell Count [1]: 688
- Population Apoptotic (%) [2]: 10%
- Population Fragmented Nuclei (%) [2]: 4%
- Population Healthy Nuclei (%) [2]: 87%
- Population Hoechst High Intensity Objects (%) [2]: 4%
- Population Mitochondria Different-Phenotype (%) [2]: 17%
- Population Mitotic Cells (%) [2]: 89%
- Population Normal (%) [2]: 95%
- Population Tubulin-Different-Phenotype (%) [2]: 38%
- Total Cell Count [2]: 1223
- Population Apoptotic (%) [3]: 19%
- Population Fragmented Nuclei (%) [3]: 17%
- Population Healthy Nuclei (%) [3]: 62%
- Population Hoechst High Intensity Objects (%) [3]: 15%
- Population Mitochondria Different-Phenotype (%) [3]: 5%
- Population Mitotic Cells (%) [3]: 80%
- Population Normal (%) [3]: 84%
- Population Pyknosed Nuclei (%) [3]: 19%
- Population Tubulin-Different-Phenotype (%) [3]: 5%
- Total Cell Count [3]: 611
- Population Apoptotic (%) [4]: 12%
- Population Fragmented Nuclei (%) [4]: 7%
- Population Healthy Nuclei (%) [4]: 87%
- Population Hoechst High Intensity Objects (%) [4]: 2%
- Population Mitochondria Different-Phenotype (%) [4]: 8%
- Population Mitotic Cells (%) [4]: 87%
- Population Normal (%) [4]: 97%
- Population Pyknosed Nuclei (%) [4]: 4%
- Total Cell Count [4]: 1764
- Population Apoptotic (%) [5]: 32%
- Population Hoechst High Intensity Objects (%) [5]: 15%
- Population Mitochondria Different-Phenotype (%) [5]: 9%
- Population Mitotic Cells (%) [5]: 67%
- Population Normal (%) [5]: 84%
- Population Pyknosed Nuclei (%) [5]: 10%
- Population Tubulin-Different-Phenotype (%) [5]: 44%
- Total Cell Count [5]: 691
- Population Apoptotic (%) [6]: 10%
- Population Fragmented Nuclei (%) [6]: 19%
- Population Healthy Nuclei (%) [6]: 76%
- Population Hoechst High Intensity Objects (%) [6]: 4%
- Population Mitochondria Different-Phenotype (%) [6]: 5%
- Population Mitotic Cells (%) [6]: 89%
- Population Normal (%) [6]: 95%
- Population Pyknosed Nuclei (%) [6]: 3%
- Population Tubulin-Different-Phenotype (%) [6]: 42%
- Total Cell Count [6]: 1875
- Population Apoptotic (%) [7]: 26%
- Population Healthy Nuclei (%) [7]: 77%
- Population Hoechst High Intensity Objects (%) [7]: 11%
- Population Mitochondria Different-Phenotype (%) [7]: 4%
- Population Mitotic Cells (%) [7]: 73%
- Population Normal (%) [7]: 88%
- Population Pyknosed Nuclei (%) [7]: 8%
- Population Tubulin-Different-Phenotype (%) [7]: 8%
- Total Cell Count [7]: 699
- Population Apoptotic (%) [8]: 6%
- Population Fragmented Nuclei (%) [8]: 23%
- Population Healthy Nuclei (%) [8]: 74%
- Population Hoechst High Intensity Objects (%) [8]: 3%
- Population Mitochondria Different-Phenotype (%) [8]: 1%
- Population Mitotic Cells (%) [8]: 93%
- Population Normal (%) [8]: 96%
- Population Pyknosed Nuclei (%) [8]: 2%
- Population Tubulin-Different-Phenotype (%) [8]: 6%
- Total Cell Count [8]: 3086
